pIC50: −log10 of the molar value. Activity calls are given as the source filed them. The rule behind the calls is not given here.
Tests used:
A549 [1] = experiment: Induction of apoptosis in human A549 cells assessed as early apoptotic cells at 30 uM after 48 hrs by AnnexinV/propidium iodide staining (Rvb =4.3%); type: functional
A549 [2] = experiment: Induction of mitochondrial signal transduction pathway-mediated apoptosis in human A549 cells assessed as increase in cleaved caspase-3 level at 30 uM after 24 to 48 hrs by Western blot analysis
HL-60 [3] = experiment: Induction of mitochondrial signal transduction pathway-mediated apoptosis in human HL60 cells assessed as increase in Bax level at 30 uM after 8 to 24 hrs by Western blot analysis; conditions: TDE = time-dependent effect
A549 [4] = experiment: Induction of apoptosis in human A549 cells assessed as necrotic cells at 30 uM after 48 hrs by AnnexinV/propidium iodide staining (Rvb =3.4%); type: functional
A549 [5] = experiment: Induction of apoptosis in human A549 cells assessed as early apoptotic cells at 30 uM after 24 hrs by AnnexinV/propidium iodide staining (Rvb =4.3%); type: functional
A549 [6] = experiment: Induction of apoptosis in human A549 cells assessed as necrotic cells at 30 uM after 24 hrs by AnnexinV/propidium iodide staining (Rvb =3.4%); type: functional
HL-60 [7] = experiment: Cell cycle arrest in human HL60 cells assessed as accumulation at G2/M phase at 30 uM after 48 hrs by flow cytometry (reference value: 6.0%); type: functional
Outline: (§1)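 Cells seeded at 1 × 10^5 per sample for HL60 and 1.5 × 10^5 for A549, then exposed to 30 μM for 0, 24 or 48 h. After a PBS wash, DNA was stained with Nim-DAPI for 10 min at room temperature. Phase distribution was read by flow cytometry, with the sub-G1 (fragmented DNA) fraction taken as the apoptosis index. Values are means of three experiments.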

A549 [8] = experiment: Induction of mitochondrial signal transduction pathway-mediated apoptosis in human A549 cells assessed as increase in cleaved caspase-9 level at 30 uM after 24 to 48 hrs by Western blot analysis
HL-60 [9] = experiment: Cell cycle arrest in human HL60 cells assessed as accumulation at sub-G1 phase at 30 uM after 24 hrs by flow cytometry (reference value: 3.0%); type: functional; outline: as §1
HL-60 [10] = experiment: Induction of mitochondrial signal transduction pathway-mediated apoptosis in human HL60 cells assessed as increase in cleaved caspase-8 level at 30 uM after 8 hrs by Western blot analysis; type: functional, cell-based
Outline: (§2)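 HL60 cells (1 × 10^6) pre-incubated 24 h, then exposed to 30 μM final for 8 h. Whole-cell lysates in extraction buffer, resolved on 15% SDS-PAGE, blotted to PVDF, probed overnight at 4 °C with anti-caspase-8 or anti-caspase-9 primary antibodies, β-actin as loading reference. Procaspase loss and cleaved caspase bands read.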

A549 [11] = experiment: Induction of apoptosis in human A549 cells assessed as late apoptotic cells at 30 uM after 48 hrs by AnnexinV/propidium iodide staining (Rvb =1.1%); type: functional
HL-60 [12] = experiment: Cytotoxicity in human HL60 cells assessed as cell viability after 48 hrs by MTT assay; type: functional, cell-based; conditions: HL-60, 48 h
Outline: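 Growth conditions: RPMI 1640 for HL60, CRL1579, NIH:OVCAR-3, SK-BR-3, DU145 and PANC-1; D-MEM for A549; MEM for WI-38; all with 10% FBS and antibiotics, 37 °C, 5% CO2. Seeded at 3 × 10^3 cells/well (OVCAR-3 1 × 10^4), then treated 48 h with 10^-4 to 10^-6 M. MTT for 3 h, formazan dissolved in 0.04 M HCl/2-propanol, A570/630. IC50 (50% growth inhibition) from triplicates.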

A549 [13] = experiment: Cell cycle arrest in human A549 cells assessed as accumulation at Go/G1 phase at 30 uM after 24 hrs by flow cytometry (reference value: 64.3%); type: functional; outline: as §1
HL-60 [14] = experiment: Induction of mitochondrial signal transduction pathway-mediated apoptosis in human HL60 cells assessed as increase in cleaved caspase-9 level at 30 uM after 8 hrs by Western blot analysis; type: functional, cell-based; outline: as §2
HL-60 [15] = experiment: Induction of mitochondrial signal transduction pathway-mediated apoptosis in human HL60 cells assessed as decrease in Bcl-2 level at 30 uM after 8 to 24 hrs by Western blot analysis; conditions: TDE = time-dependent effect
HL-60 [16] = experiment: Cell cycle arrest in human HL60 cells assessed as accumulation at G2/M phase at 30 uM after 24 hrs by flow cytometry (reference value: 6.0%); type: functional; outline: as §1
A549 [17] = experiment: Cell cycle arrest in human A549 cells assessed as accumulation at G2/M phase at 30 uM after 24 hrs by flow cytometry (reference value: 4.9%); type: functional; outline: as §1
A549 [18] = experiment: Cell cycle arrest in human A549 cells assessed as accumulation at sub-G1 phase at 30 uM after 48 hrs by flow cytometry (reference value: 3.1%); type: functional; outline: as §1
HL-60 [19] = experiment: Induction of apoptosis in human HL60 cells assessed as necrotic cells at 30 uM after 48 hrs by AnnexinV/propidium iodide staining (Rvb =2.3%); type: functional
A549 [20] = experiment: Induction of mitochondrial signal transduction pathway-mediated apoptosis in human A549 cells assessed as increase in cleaved caspase-8 level at 30 uM after 24 to 48 hrs by Western blot analysis
A549 [21] = experiment: Induction of mitochondrial signal transduction pathway-mediated apoptosis in human A549 cells assessed as decrease in Bcl-2 level at 30 uM after 24 to 48 hrs by Western blot analysis; type: functional, cell-based
Outline: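 A549 cells (1.5 × 10^5) were pre-incubated 24 h, then given 30 μM for 24 or 48 h. Whole-cell lysates were run on 15% SDS-PAGE, transferred to PVDF and probed overnight at 4 °C for Bax, Bcl-2 and β-actin. The Bcl-2 band was quantified by densitometry relative to untreated cells, n = 3.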

A549 [22] = experiment: Induction of apoptosis in human A549 cells assessed as late apoptotic cells at 30 uM after 24 hrs by AnnexinV/propidium iodide staining (Rvb =1.1%); type: functional
HL-60 [23] = experiment: Induction of apoptosis in human HL60 cells assessed as early apoptotic cells at 30 uM after 24 hrs by AnnexinV/propidium iodide staining (Rvb =7.6%)
A549 [24] = experiment: Cell cycle arrest in human A549 cells assessed as accumulation at sub-G1 phase at 30 uM after 24 hrs by flow cytometry (reference value: 3.1%); type: functional; outline: as §1
[25] = Cytotoxicity in human AZ-521 cells assessed as cell viability after 48 hrs by MTT assay; type: functional, cell-based; conditions: AZ-521, 48 h
HL-60 [26] = experiment: Induction of apoptosis in human HL60 cells assessed as early apoptotic cells at 30 uM after 48 hrs by AnnexinV/propidium iodide staining (Rvb =7.6%)
HL-60 [27] = experiment: Induction of apoptosis in human HL60 cells assessed as late apoptotic cells at 30 uM after 48 hrs by AnnexinV/propidium iodide staining (Rvb =3.3%); type: functional
HL-60 [28] = experiment: Induction of apoptosis in human HL60 cells assessed as viable cells at 30 uM after 48 hrs by AnnexinV/propidium iodide staining (Rvb =85.6%); type: functional; conditions: HL-60, 48 h, read-out: Activity

For C=C(CC[C@@H](CO)[C@H]1[C@H](O)C[C@@]2(C)C3=CC[C@@H](C(=C)C)[C@](C)(CCCO)C3=CC[C@]12C)C(C)C [PORICOTRIOL A], the Activity (A549 [1]) was 24.1%, the Activity (A549 [2]) was “inactive” and the Activity (HL-60 [3]) was “tde”. It also gave an Activity (A549 [4]) of 6.3%, an Activity (A549 [5]) of 3.5% and an Activity (A549 [6]) of 4.3%. For the same molecule, the Activity (HL-60 [7]) was 10.9%, the Activity (A549 [8]) was “inactive” and the Activity (HL-60 [9]) was 35.4%. The Activity (HL-60 [10]) was “Active”, the Activity (A549 [11]) was 20.2% and the pIC50 (HL-60 [12]) was 5.72. For the same molecule, the Activity (A549 [13]) was 77.2%, the Activity (HL-60 [14]) was “Active” and the Activity (HL-60 [15]) was “tde”. For the same molecule, the Activity (HL-60 [16]) was 8.8%, the Activity (A549 [17]) was 7.5% and the Activity (A549 [18]) was 17.4%. For the same molecule, the Activity (HL-60 [19]) was 2.5%, the Activity (A549 [20]) was “inactive” and the Activity (A549 [21]) was “Active”. The Activity (A549 [22]) was 2.9%, the Activity (HL-60 [23]) was 48.1% and the Activity (A549 [24]) was 7.5%. For the same molecule, the pIC50 [25] was 5.85, the Activity (HL-60 [26]) was 52.5% and the Activity (HL-60 [27]) was 30.4%. It also gave a viability at 30 µM (HL-60 [28]) of 14.7%.

Source: ChEMBL document CHEMBL1765085, “Cytotoxic and apoptosis-inducing activities of triterpene acids from Poria cocos” (J Nat Prod, 2011)
